Test [1] relates to P388. In words: (§1) T/C ratio against P388 leukemia in mice at a dose(mg/kg, schedule (q.d.)). Format: functional, Mus musculus. Summed up: (§2)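 Mice inoculated ip with 10⁶ P388 leukemia cells on day 0. Dosed once on day 1, or q.d. days 1-9 or 1-5. Solutions or suspensions given within about 5 min of preparation, or within 15 min where marked. Value is median/mean survival time, treated vs control, as T/C %. Dose counted toxic if day-5 mortality >3 of 6, T/C <85%, or weight-change difference beyond -4 g.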

Test [2] relates to P388. The test is described as §1. The format is functional, Mus musculus. Summed up:
as §2
This is another data set of the same source.

The subject of test [3] is P388. In words: T/C ratio against P388 leukemia in mice at a dose(mg/kg, schedule (q.d.). Format: functional, organism-based. The note with it: Mus musculus. Summed up:
as §2

For test [4], the system named is P388. Kind of test: Weight change in mice against P388 leukemia. The format is functional, Mus musculus. Summed up:
(§3)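 P388 leukemia mice given 10⁶ cells ip on day 0 and then treated on a single day-1 or q.d. 1-9 or 1-5 schedule. Solutions or suspensions given within about 5 or 15 min of preparation. Value is average weight change on day 5 of treated mice minus that of control mice, in g.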

Test [5] relates to P388. Described as §1. The format is functional, Mus musculus. The gist of the method:
as §2
This is another data set of the same source.

Test [6] has as its system P388. Kind of test: weight change difference (T-C) in mice against P388 leukemia at a dose(mg/kg, schedule). The format is functional, Mus musculus. The gist of the method:
as §3

Test [7] deals with P388. Described as §1. Format: functional, Mus musculus. Summed up:
as §2
This is another data set of the same source.

Test [8] concerns P388. Kind of test: T/C ratio against P388 leukemia in mice at a dose(mg/kg, schedule). Format: functional, Mus musculus. The gist of the method:
as §2

Test [9] concerns P388. In words: T/C ratio against P388 leukemia in mice dose(mg/kg, schedule (q.d.)). The format is functional, Mus musculus. The gist of the method: as §2

“And” between values parts separate entries of the source, which are not always exact repeats. Identical values can stand only once.

On to `O=S(=O)(CI)OCCCl`, for which the figures for the T/C with P388 [1], in the test with P388 [2] and in the test on P388 [3] were 93%, 110% and “Toxic”, respectively. In addition, in the test with P388 [4], the Weight change difference is -0.1 g.

Take `CCOS(=O)(=O)CCl`: the T/C in the test with P388 [1] is 107% and 100% and 60%.

`O=S(=O)(OCCCl)c1c(Cl)c(Cl)c(Cl)c(Cl)c1Cl`: the T/C is 96% and 92% with P388 [1]; 92% in the test with P388 [5]; “Toxic” in the test on P388 [3]. Also, the Weight change difference with P388 [4] was -3.2 g and -4.3 g and -1.6 g.

With `O=S(=O)(CCl)NCCCl`, the T/C in the test with P388 [1] is listed as 106%.

Turning to `C=C(Br)S(=O)(=O)OCCCl`, the T/C in the test with P388 [1] is 100% and 104%; with P388 [3] it was “Toxic”. Moreover, in the test on P388 [4], the Weight change difference is -2.8 g and -1.4 g.

Turning to `O=S(=O)(OCCCl)c1ccc(F)cc1`, the T/C with P388 [1] was 100% and 101%.

Turning to `O=S(=O)(CCl)OCCCl`, the T/C was 214% and 201% and 175% and 131% and 120% in the test on P388 [1]; “Toxic” in the test on P388 [3].

On to `C=CS(=O)(=O)OCCCl`, for which the T/C in the test on P388 [1] is 125% and 111%; with P388 [3] it was “Toxic”.

`O=[N+]([O-])c1ccc(CS(=O)(=O)OCCCl)cc1`: the T/C result in the test with P388 [3] was “Toxic”.

As for `O=S(=O)(CBr)OCCCl`, the Weight change difference with P388 [6] is on record as -0.2 g. The T/C with P388 [1] is 165% and 200% and 159% and 128% and 120%.

On to `O=S(=O)(OCCF)c1cc(Cl)c(Cl)cc1Cl`, for which the T/C with P388 [1] was 113% and 98%; with P388 [3], “Toxic”.

With `O=[N+]([O-])c1ccc(/C=C/S(=O)(=O)OCCCl)cc1`, the T/C with P388 [1] is 100% and 104%; in the test on P388 [3], “Toxic”.

On to `CCS(=O)(=O)OCCCl`, for which the T/C with P388 [1] is 116% and 104%.

`N#CCS(=O)(=O)OCCCl`: in the test on P388 [1], the T/C was 151% and 144% and 126%. Further, the Weight change difference in the test with P388 [4] was -1.5 g and -2.1 g and -1.1 g.

Take `O=S(=O)(CCl)OCCF`: the T/C is 117% and 102% in the test on P388 [1]; “Toxic” in the test on P388 [3]. Besides, in the test with P388 [4], the Weight change difference was -2.1 g and -0.8 g.

For the compound `CS(=O)(=O)OCCBr`, the T/C was 116% and 114% in the test on P388 [1]; “Toxic” in the test with P388 [3].

In the case of `CCS(=O)(=O)OCCF`, the T/C in the test with P388 [1] was 106% and 111%; with P388 [3] it was “Toxic”. Further, the Weight change difference with P388 [4] was -0.7 g and -0.6 g.

`O=S(=O)(/C=C/c1ccccc1)OCCCl`: in the test on P388 [1], the T/C was found to be 107%. The compound also displayed a Weight change difference in the test on P388 [4] of -0.1 g.

With `CS(=O)(=O)OCCF`, the T/C with P388 [1] was 89% and 103% and 111% and 100%; with P388 [3], “Toxic”.

With `O=S(=O)(OCCCl)c1cc(Cl)c(Cl)cc1Cl`, the T/C in the test with P388 [1] was 90% and 114% and 105%.

For `Cc1c(C)c(C)c(S(=O)(=O)OCCCl)c(C)c1C`, the T/C in the test with P388 [1] was found to be 95%. The Weight change difference with P388 [4] is given as -0.2 g.

As to `COc1ccc(S(=O)(=O)OCCCl)cc1`, the T/C with P388 [1] stood at 100%. Besides, the Weight change difference with P388 [4] is given as 0 g.

`O=S(=O)(OCCCl)c1c(F)c(F)c(F)c(F)c1F`: the T/C in the test with P388 [1] was 110% and 100%; with P388 [3] it was “Toxic”.

For the compound `CS(=O)(=O)OCCCl`, the Weight change difference in the test on P388 [6] was -1.2 g and -2.2 g and -0.9 g; in the test with P388 [4] it was -1.6 g and -0.8 g. Moreover, the T/C in the test on P388 [7] was 102%; with P388 [1], 134% and 133%; in the test on P388 [8], 110%; in the test with P388 [3], “Toxic”; with P388 [9] it was 108%.

For `O=C(CCl)NCCCl`, the T/C is 100% and 97% with P388 [1]; “Toxic” with P388 [3].

On to `Cc1cc(C)c(S(=O)(=O)OCCCl)c(C)c1`, for which the T/C in the test on P388 [1] was 95% and 106%; in the test with P388 [3], “Toxic”.

The values above are taken from ChEMBL document CHEMBL1122272, “2-haloethylating agents for cancer chemotherapy. 2-haloethyl sulfonates” (1983).
